Results taken from ChEMBL document CHEMBL4480366, “Rationally synthesized coumarin based pyrazolines ameliorate carrageenan induced inflammation through COX-2/pro-inflammatory cytokine inhibition” (Medchemcomm, 2019).
The source made the active and inactive calls. The rule behind the calls is not given here.

How the values were obtained:
[1] = system: Rattus norvegicus; assay: Anti-inflammatory activity Wistar rat assessed as reduction in TNF-alpha production at 25 mg/kg, ip pretreated 30 mins prior to carrageenan-induction and measured after 24 hrs post induction by immunoassay; assay type: functional, organism-based
How it was run: (§1)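 Male Wistar rats, 4–6 weeks old and weighing 150–200 g, were housed four per cage at 22–24 °C with standard food and water.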

[2] = system: Erythrocyte; assay: Anti-inflammatory activity in human erythrocytes assessed as inhibition of heat-induced hemolysis; assay type: functional, cell-based
[3] = molecular target: T1, Prostaglandin G/H synthase 2 (Ovis aries, UniProt P79208); assay: Inhibition of ovine COX2 using arachidonic acid as substrate preincubated for 10 mins followed by substrate addition and measured after 2 mins by ELISA
T1 sequence (P79208 whole entry): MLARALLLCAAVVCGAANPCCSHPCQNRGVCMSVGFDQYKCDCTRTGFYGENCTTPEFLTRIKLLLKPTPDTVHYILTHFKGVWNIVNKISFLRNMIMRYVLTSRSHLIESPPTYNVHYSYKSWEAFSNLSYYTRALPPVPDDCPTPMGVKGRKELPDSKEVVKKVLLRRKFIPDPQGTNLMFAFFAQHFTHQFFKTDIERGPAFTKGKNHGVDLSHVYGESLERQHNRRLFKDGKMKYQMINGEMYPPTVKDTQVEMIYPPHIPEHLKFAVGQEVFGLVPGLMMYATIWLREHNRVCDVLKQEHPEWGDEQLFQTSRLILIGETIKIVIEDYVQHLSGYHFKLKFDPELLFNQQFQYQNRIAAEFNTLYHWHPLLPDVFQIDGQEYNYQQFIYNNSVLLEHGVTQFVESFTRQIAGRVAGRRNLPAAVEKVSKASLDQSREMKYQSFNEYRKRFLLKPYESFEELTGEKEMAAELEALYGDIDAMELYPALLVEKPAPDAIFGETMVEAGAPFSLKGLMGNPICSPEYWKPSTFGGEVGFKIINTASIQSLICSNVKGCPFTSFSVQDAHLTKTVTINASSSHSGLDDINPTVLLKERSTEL
How it was run: (§2)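 The enzyme, heme and test compound (dissolved in DMSO) were preincubated for 10 min at 37 °C in 0.1 M Tris-HCl, pH 8, with 5 mM EDTA and 2 mM phenol. Arachidonic acid was added to 100 µM final. The reaction was stopped after 2 min with 1 M HCl, then reduced with saturated SnCl2 for 5 min at RT. PGF2α was quantified by EIA (18 h RT, Ellman's reagent 60 min, 410 nm).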

[4] = system: Rattus norvegicus; assay: Anti-inflammatory activity Wistar rat assessed as inhibition of carrageenan-induced paw edema at 25 to 50 mg/kg pretreated 30 mins prior to carrageenan-induction and measured after 0.5 to 24 hrs by plethysmography; assay type: functional, organism-based; conditions: TDE = time-dependent effect; how it was run: as §1
[5] = system: Rattus norvegicus; assay: Anti-inflammatory activity Wistar rat assessed as inhibition of carrageenan-induced paw edema at 25 to 50 mg/kg pretreated 30 mins prior to carrageenan-induction and measured after 24 hrs by plethysmography; assay type: functional; how it was run: as §1
[6] = system: Rattus norvegicus; assay: Anti-inflammatory activity Wistar rat assessed as reduction in IL-1beta production at 25 mg/kg, ip pretreated 30 mins prior to carrageenan-induction and measured after 24 hrs post induction by immunoassay; assay type: functional, organism-based; how it was run: as §1
[7] = In-vitro anti-inflammatory activity assessed as inhibition of heat-induced albumin (unknown origin) denaturation
[8] = system: Rattus norvegicus; assay: Anti-inflammatory activity Wistar rat assessed as reduction in IL-6 production at 25 mg/kg, ip pretreated 30 mins prior to carrageenan-induction and measured after 24 hrs post induction by immunoassay; assay type: functional, organism-based; how it was run: as §1
[9] = molecular target: T2, Prostaglandin G/H synthase 1 (Ovis aries, UniProt P05979); assay: Inhibition of ovine COX1 using arachidonic acid as substrate preincubated for 10 mins followed by substrate addition and measured after 2 mins by ELISA; how it was run: as §2
T2 sequence (P05979 whole entry): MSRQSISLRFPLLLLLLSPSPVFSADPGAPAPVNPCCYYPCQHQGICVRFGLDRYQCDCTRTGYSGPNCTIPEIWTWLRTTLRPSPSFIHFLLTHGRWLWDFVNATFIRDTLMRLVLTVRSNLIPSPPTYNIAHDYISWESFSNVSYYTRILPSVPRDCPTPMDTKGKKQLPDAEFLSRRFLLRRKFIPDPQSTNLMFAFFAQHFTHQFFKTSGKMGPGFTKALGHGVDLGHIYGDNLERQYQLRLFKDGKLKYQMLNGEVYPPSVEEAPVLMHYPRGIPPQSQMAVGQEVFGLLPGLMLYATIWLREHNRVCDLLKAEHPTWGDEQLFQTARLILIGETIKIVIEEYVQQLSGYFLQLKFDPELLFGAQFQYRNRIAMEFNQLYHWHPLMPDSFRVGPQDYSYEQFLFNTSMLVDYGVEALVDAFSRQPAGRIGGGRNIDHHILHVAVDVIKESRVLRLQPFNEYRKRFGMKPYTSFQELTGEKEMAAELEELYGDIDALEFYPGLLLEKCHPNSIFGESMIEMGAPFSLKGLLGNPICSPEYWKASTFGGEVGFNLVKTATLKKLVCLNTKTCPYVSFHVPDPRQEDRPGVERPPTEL

[10] = system: Erythrocyte; assay: Anti-inflammatory activity in human erythrocytes assessed as inhibition of hypotonicity-induced hemolysis at 10 to 100 ug/ml relative to control; assay type: functional, cell-based
[11] = system: Erythrocyte; assay: Anti-inflammatory activity in human erythrocytes assessed as inhibition of hypotonicity-induced hemolysis at 100 ug/ml relative to control; assay type: functional
[12] = system: Erythrocyte; assay: Anti-inflammatory activity in human erythrocytes assessed as inhibition of heat-induced hemolysis at 50 ug/ml relative to control; assay type: functional
[13] = system: Rattus norvegicus; assay: Analgesic activity in Wistar rat assessed as reduction in acetic acid-induced abnormal writhing administered intraperitoneally 1 hr prior to acetic acid induction relative to control; assay type: functional; design: scale not given: the % may be the effect or the level left; how it was run: as §1
[14] = system: Erythrocyte; assay: Anti-inflammatory activity in human erythrocytes assessed as inhibition of hypotonicity-induced hemolysis at 10 ug/ml relative to control; assay type: functional
[15] = system: Erythrocyte; assay: Anti-inflammatory activity in human erythrocytes assessed as inhibition of hypotonicity-induced hemolysis at 25 ug/ml relative to control; assay type: functional
[16] = system: Erythrocyte; assay: Anti-inflammatory activity in human erythrocytes assessed as inhibition of heat-induced hemolysis at 25 ug/ml relative to control; assay type: functional
[17] = system: Erythrocyte; assay: Anti-inflammatory activity in human erythrocytes assessed as inhibition of heat-induced hemolysis at 100 ug/ml relative to control; assay type: functional
[18] = system: Erythrocyte; assay: Anti-inflammatory activity in human erythrocytes assessed as inhibition of hypotonicity-induced hemolysis at 50 ug/ml relative to control; assay type: functional
[19] = system: Erythrocyte; assay: Anti-inflammatory activity in human erythrocytes assessed as inhibition of heat-induced hemolysis at 10 ug/ml relative to control; assay type: functional
[20] = Acute toxicity in Wistar rat assessed as induction of behavioural changes at 50 mg/kg, po administered as as single dose observed continuously during first 4 hrs followed by periodic monitoring for 24 hrs and subsequent observations at once or twice daily for 14 days; assay type: organism-based; conditions: in vivo
How it was run: (§3)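 Rats of either sex were used, per OECD guidelines, housed four per cage at 22–24 °C with standard food and water. They were fasted 4 h before and 2 h after dosing. Compounds were given as a single oral dose, with an untreated control group. Animals were watched continuously for the first 4 h, then periodically to 24 h, then once or twice daily for 14 days.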

[21] = Hepatotoxicity in Wistar rat assessed as effect on liver at 2000 mg/kg, po administered as as single dose observed continuously during first 4 hrs followed by periodic monitoring for 24 hrs and subsequent observations at once or twice daily for 14 days by hematoxylin and eosin staining-based assay; assay type: toxicity, organism-based; conditions: in vivo
[22] = Renal toxicity in Wistar rat assessed as effect on kidney at 2000 mg/kg, po administered as as single dose observed continuously during first 4 hrs followed by periodic monitoring for 24 hrs and subsequent observations at once or twice daily for 14 days by hematoxylin and eosin staining-based assay; assay type: organism-based; conditions: in vivo
[23] = Acute toxicity in Wistar rat assessed as induction of irritation at 300 to 2000 mg/kg, po administered as as single dose observed continuously during 1 to 4 hrs; assay type: organism-based; conditions: in vivo; how it was run: as §3
[24] = Cardiotoxicity in Wistar rat assessed as effect on myocardium at 2000 mg/kg, po administered as as single dose observed continuously during first 4 hrs followed by periodic monitoring for 24 hrs and subsequent observations at once or twice daily for 14 days by hematoxylin and eosin staining-based assay; assay type: toxicity, organism-based; conditions: in vivo
[25] = Acute toxicity in Wistar rat assessed as induction of behavioural changes at 50 to 2000 mg/kg, po administered as as single dose observed continuously during first 4 hrs followed by periodic monitoring for 24 hrs and subsequent observations at once or twice daily for 14 days; conditions: in vivo
[26] = Acute toxicity in Wistar rat assessed as induction of sneezing at 300 to 2000 mg/kg, po administered as as single dose observed continuously during 1 to 4 hrs; assay type: organism-based; conditions: in vivo; how it was run: as §3
[27] = Acute toxicity in Wistar rat assessed as induction of itching at 300 to 2000 mg/kg, po administered as as single dose observed continuously during 1 to 4 hrs; assay type: organism-based; conditions: in vivo; how it was run: as §3
[28] = Inhibition of soyabean 5-LOX after 5 mins by spectrophotometric analysis; design: species or system Glycine max
[29] = system: Rattus norvegicus; assay: Analgesic activity in Wistar rat assessed as reduction in acetic acid-induced abnormal writhing administered intraperitoneally 30 mins after substance P injection followed by acetic acid induction after 30 mins; assay type: functional, organism-based; how it was run: as §1
[30] = In-vitro anti-inflammatory activity assessed as inhibition of heat-induced albumin (unknown origin) denaturation at 100 ug/ml

Row | SMILES | Activity [1] | Activity [2] | IC50 [3] [nM] | inhibition [4] | inhibition (INH) [5] [%] | Activity [6] | inhibition [7] | Activity [8] | IC50 [9] [µM] | Activity [10] | also measured
1 | CC(=O)N1N=C(c2cc3ccccc3oc2=O)CC1c1ccc(O)cc1 (stereo not drawn) | Active | Dose-dependent effect | 2390 | Tde | 55.43 | Active | Dose-dependent effect | Active | 20 | Active | 
2 | CC(=O)N1N=C(c2cc3ccccc3oc2=O)CC1c1ccc(Cl)cc1 (stereo not drawn) |  | Dose-dependent effect |  |  |  |  | Dose-dependent effect |  |  | Active | 
3 | CC(=O)N1N=C(c2cc3ccccc3oc2=O)CC1c1ccccc1 (stereo not drawn) |  | Dose-dependent effect |  |  |  |  | Dose-dependent effect |  |  | Active | 
4 | Cc1ccc(-c2ncc(Cl)cc2-c2ccc(S(C)(=O)=O)cc2)cn1 [ETORICOXIB] |  |  | 230 |  |  |  |  |  | > 30 |  | inhibition at 100 µg/mL [11]: 69%; inhibition at 50 µg/mL [12]: 78%; Activity [13]: 57.6%; inhibition at 10 µg/mL [14]: 52%; inhibition at 25 µg/mL [15]: 62%; inhibition [5]: Active; inhibition at 25 µg/mL [16]: 73%; inhibition at 100 µg/mL [17]: 76%; inhibition at 50 µg/mL [18]: 66%; inhibition at 10 µg/mL [19]: 65%
5 | COc1cc(C2CC(c3cc4ccccc4oc3=O)=NN2C(C)=O)cc(OC)c1OC (stereo not drawn) |  | Dose-dependent effect | 4350 |  |  |  | Dose-dependent effect |  | > 30 | Active | 
6 | CC(=O)N1N=C(c2cc3ccccc3oc2=O)CC1c1ccc([N+](=O)[O-])cc1 (stereo not drawn) | Active | Dose-dependent effect | 1790 | Tde | 52.17 | Active | Dose-dependent effect | Active | 16.2 | Active | 
7 | COc1ccc(C2CC(c3cc4ccccc4oc3=O)=NN2C(C)=O)cc1 (stereo not drawn) | Active | Dose-dependent effect | 410 | Tde | 67.39 | Active | Dose-dependent effect | Active | 22.4 | Active | Activity [20]: Non-Toxic; inhibition at 100 µg/mL [11]: 68%; inhibition at 50 µg/mL [12]: 67%; Activity [13]: 70.5%; Activity [21]: Non-Toxic; inhibition at 10 µg/mL [14]: 62%; inhibition at 25 µg/mL [15]: 63%; Activity [22]: Non-Toxic; Activity [23]: Toxic; Activity [24]: Non-Toxic; Activity [25]: Non-Toxic; inhibition at 25 µg/mL [16]: 63%; inhibition at 100 µg/mL [17]: 69%; Activity [26]: Toxic; Activity [27]: Toxic; IC50 [28]: 12 µM; inhibition at 50 µg/mL [18]: 67%; Activity [29]: inactive; inhibition [30]: 70%; inhibition at 10 µg/mL [19]: 60%
8 | COc1ccccc1C1CC(c2cc3ccccc3oc2=O)=NN1C(C)=O (stereo not drawn) |  | Dose-dependent effect | 4370 |  |  |  | Dose-dependent effect |  | > 30 | Active | 
